Results on one compound are retold here after ChEMBL document CHEMBL4342521 (J Med Chem, 2020).

Structures are written as SMILES. Active and inactive are the calls of the source. The calls are words filed in the database; no cut-off is given here.

One data set deals with Hs-578T. Nature of the data set: Antiproliferative activity against human Hs 578T cells assessed as reduction in cell viability after 48 hrs by CellTiter-Blue assay. Format: functional. The conditions noted are these: read-out: LC50 (the source's name). Put shortly: (§1)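 Cells grown in RPMI1640 with 10% FBS at 37 °C, 5% CO₂. 5,000–10,000 cells/well were pre-incubated overnight, and a time-zero CellTiter-Blue read was taken. Six 10-fold dilutions (top final 10 μM) were applied for 48 h, followed by 0.125 mg/mL CellTiter-Blue for 2–4 h. Resorufin fluorescence was read at ex 560/em 590 nm. […] Triplicates.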
(In general: Resazurin is reduced to fluorescent resorufin, in cell work by metabolically active cells.)

The target in data set [1] is Protein deacetylase HDAC6 (Homo sapiens) (UniProt Q9UBN7). Briefly: Inhibition of HDAC6 in human MV4-11 cells assessed as tubulin acetylation at 500 nM incubated for 3 hrs followed by compound washout and measured after 30 mins to 6 hrs by Western blot analysis. Format: cell-based. Put shortly: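 MV4-11 cells exposed for 3 h, drug washed out, then cultured drug-free for 30 min, 1, 3 or 6 h. Acetylation read by western blot; t = 0 taken right after the 3 h exposure.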

Another data set has as its target Histone deacetylase 4 (Homo sapiens, UniProt P56524). Nature of the data set: Inhibition of recombinant human HDAC4 using Boc-Lys (trifluoroacetyl)-AMC as substrate preincubated for 1 hr followed by substrate addition and measured after 2 hrs by fluorescence based micro plate reader analysis. Summed up:
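Recombinant enzyme was preincubated with serially varied inhibitor for 1 h at 30 °C. Boc-Lys(trifluoroacetyl)-AMC was then added to a final 50 μM and incubated 2 h at 30 °C. The reaction was stopped with developer containing trypsin and TSA, and fluorescence (ex 360/em 460 nm) was read 30 min later. Inhibition was taken relative to control wells and fitted to a variable-slope log(inhibitor) curve. Values are the mean of at least three experiments.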

Data set [2] deals with MV4-11. Briefly: Down regulation of STAT5 in human MV4-11 cells harboring wild type p53/FLT3-ITD mutant at 50 to 200 nM after 24 hrs by Western blot analysis. Type of data set: functional, cell-based. Put shortly:
(§2)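 Cells (1,500,000 per well) grown 12 h, then drug-treated as specified. Lysed in RIPA buffer, sonicated, centrifuged, protein normalized by BCA. Run on 4–12% Bis-Tris gels in MES, transferred, probed overnight at 4 °C with primary antibodies at 1/1000. Actin served as reference for LC3-II quantitation.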

The next data set concerns T47D. Nature of the data set: Antiproliferative activity against human T47D cells assessed as reduction in cell viability after 48 hrs by CellTiter-Blue assay. Format: functional. The conditions noted are these: read-out: LC50 (the source's name). Summed up: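 NCI-60 panel lines grown in RPMI1640 with 10% FBS at 37 °C, 5% CO₂. Seeded at 5,000–10,000 cells/well and pre-incubated overnight. Exposed for 48 h to six 10-fold dilutions (top final 10 μM), with a time-zero plate read at dosing. CellTiter-Blue (0.125 mg/mL) for 2–4 h, fluorescence 560/590 nm, triplicate curves.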

The test system of data set [3] is MV4-11. Nature of the data set: Induction of apoptosis in human MV4-11 cells harboring wild type p53/FLT3-ITD mutant assessed as upregulation of P21WAF1/Cip1 expression at 50 to 200 nM after 24 hrs by Western blot analysis. Format: functional, cell-based. Put shortly:
as §2

A further data set concerns SK-OV-3. Briefly: Antiproliferative activity against human SKOV3 cells assessed as reduction in cell viability after 48 hrs by CellTiter-Blue assay. Format: functional. The note with it: SK-OV-3, 48 h, read-out: LC50 (the source's name). Summed up: as §1
Another data set relates to SF-539. Nature of the data set: Antiproliferative activity against human SF539 cells assessed as reduction in cell viability after 48 hrs by CellTiter-Blue assay. Type of data set: functional. The conditions noted are these: SF-539, 48 h, read-out: LC50 (the source's name). Put shortly: as §1
The test system of the next data set is NCI-H322M. Nature of the data set: Antiproliferative activity against human NCI-H322M cells assessed as reduction in cell viability after 48 hrs by CellTiter-Blue assay. Type of data set: functional. The conditions noted are these: read-out: LC50 (the source's name). Summed up:
as §1

The target in a further data set is Histone deacetylase 8 (Homo sapiens, UniProt Q9BY41). Nature of the data set: Inhibition of recombinant full length human C-terminal His-tagged HDAC8 expressed in baculovirus infected Sf9 cells using Boc-Lys (trifluoroacetyl)-AMC as substrate preincubated for 1 hr followed by substrate addition and measured after 2 hrs by fluorescence based micro plate reader analysis. Put shortly: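 Recombinant HDAC8 preincubated with test agent at 30 °C for 1 h. Boc-Lys(trifluoroacetyl)-AMC added (final 50 μM), 2 h at 30 °C. Stopped with trypsin/TSA developer for 30 min; fluorescence read at 360/460 nm. Inhibition relative to control wells; IC50 by variable-slope fit.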

For a further data set, the system named is SK-MEL-28. Briefly: Antiproliferative activity against human SK-MEL-28 cells assessed as reduction in cell viability after 48 hrs by CellTiter-Blue assay. Type of data set: functional. The conditions noted are these: SK-MEL-28, 48 h, read-out: LC50 (the source's name). Put shortly: as §1
A further data set deals with NCI-H23. Briefly: Antiproliferative activity against human NCI-H23 cells assessed as reduction in cell viability after 48 hrs by CellTiter-Blue assay. Type of data set: functional. The conditions noted are these: NCI-H23, 48 h, read-out: LC50 (the source's name). Put shortly: as §1
A further data set deals with ACHN. Nature of the data set: Antiproliferative activity against human ACHN cells assessed as reduction in cell viability after 48 hrs by CellTiter-Blue assay. The note with it: read-out: LC50 (the source's name). Format: functional. Summed up: as §1
Another data set deals with HL-60. Briefly: Induction of autophagy in p53 null human HL60 cells harboring wild type FLT3 assessed as LC-3 degradation at 50 to 200 nM after 24 hrs by Western blot analysis. Type of data set: functional, cell-based. Put shortly:
as §2
(A western blot detects proteins with antibodies after separation by electrophoresis.)

The subject of a further data set is SK-MEL-2. Briefly: Antiproliferative activity against human SK-MEL-2 cells assessed as reduction in cell viability after 48 hrs by CellTiter-Blue assay. Type of data set: functional. The conditions noted are these: SK-MEL-2, 48 h, read-out: LC50 (the source's name). Put shortly: as §1
Another data set concerns SF-268. Nature of the data set: Antiproliferative activity against human SF268 cells assessed as reduction in cell viability after 48 hrs by CellTiter-Blue assay. Format: functional. The note with it: SF-268, 48 h, read-out: LC50 (the source's name). Put shortly: as §1
Data set [4] is described as follows: Cmax in CD1 mouse at 20 mg/kg, po via gavage after 24 hrs by LC-MS/MS analysis. The note with it: in vivo. Type of data set: ADME, organism-based. Also on record: dose 20 mg/kg, route oral. Summed up: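 Male CD-1 mice, fasted overnight, 3 per route; compound in PBS with 5% DMSO, iv bolus 5 mg/kg or oral gavage 20 mg/kg. Blood sampled at 5, 15, 30 min and 1–24 h. Plasma protein-precipitated with acetonitrile plus internal standard, quantified by LC-MS/MS (MRM). AUC by linear trapezoidal method; parameters by non-compartmental analysis.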

The next data set has as its system M14. Nature of the data set: Antiproliferative activity against human M14 cells assessed as reduction in cell viability after 48 hrs by CellTiter-Blue assay. Type of data set: functional. The note with it: M14, 48 h, read-out: LC50 (the source's name). Put shortly:
as §1

In the next data set the test system is K562. Nature of the data set: Antiproliferative activity against human K562 cells assessed as reduction in cell viability after 48 hrs by CellTiter-Blue assay. Format: functional. The conditions noted are these: K562, 48 h, read-out: LC50 (the source's name). Put shortly: as §1
Another data set relates to SK-MEL-5. Briefly: Antiproliferative activity against human SK-MEL-5 cells assessed as reduction in cell viability after 48 hrs by CellTiter-Blue assay. Format: functional. The note with it: SK-MEL-5, 48 h, read-out: LC50 (the source's name). Summed up: as §1

Histone deacetylase 4, sequence (P56524 whole entry): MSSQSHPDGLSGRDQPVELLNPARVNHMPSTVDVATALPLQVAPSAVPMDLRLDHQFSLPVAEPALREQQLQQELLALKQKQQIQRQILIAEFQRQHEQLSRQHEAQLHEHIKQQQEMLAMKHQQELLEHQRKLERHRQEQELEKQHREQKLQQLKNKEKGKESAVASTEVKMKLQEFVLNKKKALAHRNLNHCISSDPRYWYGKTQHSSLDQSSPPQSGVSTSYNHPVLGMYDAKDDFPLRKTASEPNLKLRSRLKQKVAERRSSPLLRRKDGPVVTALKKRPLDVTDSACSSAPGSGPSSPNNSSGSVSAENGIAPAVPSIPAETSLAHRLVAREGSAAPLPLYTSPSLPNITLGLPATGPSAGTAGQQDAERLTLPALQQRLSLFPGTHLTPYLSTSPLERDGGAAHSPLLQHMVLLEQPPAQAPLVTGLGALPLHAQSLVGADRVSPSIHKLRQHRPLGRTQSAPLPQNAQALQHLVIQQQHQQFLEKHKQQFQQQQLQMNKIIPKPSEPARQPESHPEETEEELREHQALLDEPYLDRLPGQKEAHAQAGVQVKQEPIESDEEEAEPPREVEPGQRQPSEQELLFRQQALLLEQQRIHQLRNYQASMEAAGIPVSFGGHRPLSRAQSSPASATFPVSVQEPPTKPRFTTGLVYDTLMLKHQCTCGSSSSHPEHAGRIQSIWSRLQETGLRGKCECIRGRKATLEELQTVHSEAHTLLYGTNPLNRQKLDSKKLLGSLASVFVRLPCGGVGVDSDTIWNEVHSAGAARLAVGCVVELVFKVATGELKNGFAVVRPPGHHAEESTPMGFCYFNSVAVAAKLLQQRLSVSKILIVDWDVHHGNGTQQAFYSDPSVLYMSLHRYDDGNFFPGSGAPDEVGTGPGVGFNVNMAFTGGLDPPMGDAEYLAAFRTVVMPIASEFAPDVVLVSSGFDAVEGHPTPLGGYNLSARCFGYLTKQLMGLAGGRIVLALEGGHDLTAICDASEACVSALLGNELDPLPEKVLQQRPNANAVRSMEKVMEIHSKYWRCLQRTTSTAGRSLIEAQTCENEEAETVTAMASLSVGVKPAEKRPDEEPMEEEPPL
Histone deacetylase 8, sequence (Q9BY41 whole entry): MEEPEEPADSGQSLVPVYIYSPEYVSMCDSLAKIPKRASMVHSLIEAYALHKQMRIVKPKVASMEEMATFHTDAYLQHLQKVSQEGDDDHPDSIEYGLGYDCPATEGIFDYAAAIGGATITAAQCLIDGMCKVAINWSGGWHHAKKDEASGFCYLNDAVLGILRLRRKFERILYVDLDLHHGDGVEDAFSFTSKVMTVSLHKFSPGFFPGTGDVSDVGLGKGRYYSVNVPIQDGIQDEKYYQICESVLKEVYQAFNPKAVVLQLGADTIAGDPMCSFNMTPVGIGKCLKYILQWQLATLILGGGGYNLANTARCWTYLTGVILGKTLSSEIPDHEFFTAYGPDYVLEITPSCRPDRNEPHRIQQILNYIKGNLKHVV
Protein deacetylase HDAC6 (Homo sapiens), sequence (Q9UBN7 whole entry): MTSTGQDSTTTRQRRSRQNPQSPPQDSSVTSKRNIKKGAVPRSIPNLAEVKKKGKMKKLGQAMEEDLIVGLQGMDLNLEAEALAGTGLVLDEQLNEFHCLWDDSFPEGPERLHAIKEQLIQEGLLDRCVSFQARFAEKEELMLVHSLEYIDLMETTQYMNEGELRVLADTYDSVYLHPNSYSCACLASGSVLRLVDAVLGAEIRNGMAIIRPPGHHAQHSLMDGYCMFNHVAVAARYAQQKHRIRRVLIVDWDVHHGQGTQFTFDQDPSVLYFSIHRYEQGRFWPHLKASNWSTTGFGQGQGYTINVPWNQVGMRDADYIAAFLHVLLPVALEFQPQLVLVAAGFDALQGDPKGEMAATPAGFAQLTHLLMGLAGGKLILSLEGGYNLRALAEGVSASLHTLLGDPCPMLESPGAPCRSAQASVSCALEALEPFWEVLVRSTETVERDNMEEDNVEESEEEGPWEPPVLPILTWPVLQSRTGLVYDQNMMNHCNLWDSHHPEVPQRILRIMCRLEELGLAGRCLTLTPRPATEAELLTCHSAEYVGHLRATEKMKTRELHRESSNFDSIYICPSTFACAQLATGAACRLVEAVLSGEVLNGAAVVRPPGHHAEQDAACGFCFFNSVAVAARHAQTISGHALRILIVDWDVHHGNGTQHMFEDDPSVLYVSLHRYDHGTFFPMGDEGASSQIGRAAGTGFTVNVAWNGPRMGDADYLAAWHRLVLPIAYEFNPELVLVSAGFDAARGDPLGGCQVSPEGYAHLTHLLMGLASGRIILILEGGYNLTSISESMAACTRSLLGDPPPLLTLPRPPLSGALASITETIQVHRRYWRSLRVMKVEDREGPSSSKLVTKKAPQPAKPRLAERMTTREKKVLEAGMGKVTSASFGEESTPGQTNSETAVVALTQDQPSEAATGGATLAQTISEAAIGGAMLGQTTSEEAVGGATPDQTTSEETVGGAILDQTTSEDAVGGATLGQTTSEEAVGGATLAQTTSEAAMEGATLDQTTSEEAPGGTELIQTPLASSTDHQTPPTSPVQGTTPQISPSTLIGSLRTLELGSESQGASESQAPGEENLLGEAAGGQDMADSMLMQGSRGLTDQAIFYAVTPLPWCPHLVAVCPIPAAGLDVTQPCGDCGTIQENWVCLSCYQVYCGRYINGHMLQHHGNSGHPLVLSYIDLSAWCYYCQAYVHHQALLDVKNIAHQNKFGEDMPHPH

The IC50 is the concentration needed to halve the response being measured. Usually Cmax stands for the peak of the concentration-time curve. With `CCCNNC(=O)/C=C/c1ccc(CNCCc2c(C)[nH]c3ccccc23)cc1.O=C(O)C(F)(F)F`, the CC50 with Hs-578T was over 10 µM; with T47D, over 10 µM; with SK-OV-3 it was over 10 µM; with SF-539, over 10 µM; in the data set with NCI-H322M, over 10 µM; with SK-MEL-28 it was 893 nM. Besides, the CC50 in the data set on NCI-H23, with ACHN, in the data set on SK-MEL-2, in the data set on SF-268, in the data set with M14 and with K562 was over 10 µM throughout. The CC50 with SK-MEL-5 was over 10 µM. In [1], the inhibition entry was “inactive”. In addition, the half-maximal inhibitory concentration (IC50) at Histone deacetylase 4 is over 10 µM; on Histone deacetylase 8, 1760 nM. Moreover, the outcome with MV4-11 [2] and in the data set with MV4-11 [3] was Active. The outcome in the data set with HL-60 was inactive. For the same compound, the peak concentration (Cmax) in data set [4] came to 45.1 ng/mL.
